Assay outcomes: PubChem, several laboratories
AHR act – activates the human aryl hydrocarbon receptor | P35869 | AHR-responsive luciferase reporter cells, luminescence | activation, % at 5 µM | hit rate 2.5% among 320,000 | AID 2796; in the data active = activation above about 47%;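 note: 0% = vehicle wells and 100% = reference agonist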
HTR2A ag – agonists of mouse serotonin 5-HT2A receptor (HTR2A); activation, % at 7.6 µM; hit rate 0.66% among 360,000; CHO-K1 mHTR2A beta-arrestin complementation, luminescence; percent of 30 µM serotonin response; P35363;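 active = activation above a run cutoff, the mean activation of all tested compounds plus 3 SD, cut at about 14% in these data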;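 note: 0% = plate median of compound wells and 100% = 30 µM serotonin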
MsrA act – activators of bovine methionine sulfoxide reductase A. purified bovine MsrA, absorbance read-out. activation, % at 10.6 µM. hit rate 0.3% among 360,000; in the data active = activation above about 7.5%;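 note: 0% = vehicle and 100% = reference activator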
MsrA inhibitor – inhibits bovine methionine sulfoxide reductase A; inhibition, % at 15.5 µM; hit rate 0.75% among 360,000; purified bovine MsrA, absorbance read-out; AID 651718;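 note: 0% = vehicle wells with enzyme and 100% = reference inhibitor wells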
AI-2 QS mod – modulates the Vibrio harveyi AI-2 quorum sensing system; Vibrio harveyi JMH597 AI-2 luminescence/OD600 ratio, 9 h; hits give low values; strain lacks LuxN and CqsS sensors; 0 = neutral-control median; activity change, % at 7.5 µM; hit rate 0.4% among 300,000; in the data active = activity change below about -75%, passing the limit was not always enough;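 note: luminescence divided by OD600 gain over 9 h not by final OD600 alone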
TbMetRS inhib – blocks T. brucei methionyl-tRNA synthetase activity; AID 624268; inhibition, % at 11.9 µM; hit rate 0.4% among 360,000; purified T. brucei MetRS, ATP depletion, Kinase-Glo luminescence;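 active = inhibition above a per-plate cutoff of the control wells' mean inhibition plus 3 SD, cut at about 5.5% in these data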;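 note: 0% = DMSO wells median and 100% = median of wells with control inhibitor compound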
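Material: parasite MetRS enzyme / Replication: singlicate, one well per compound / Signal: luminescence of leftover ATP / Schedule: 2 h aminoacylation at 25 °C after 15 min preincubation / Medium: HEPES-MgCl2-KCl buffer plus DTT, spermine, BSA, pyrophosphatase / Doses: 11.9 µM single point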
MsrA conf – confirmation of bovine MsrA inhibitors | shares compounds with MsrA inhibitor | purified bovine MsrA, absorbance read-out | inhibition, % at 15.5 µM | hit rate 41% among 2,300;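 note: coupled to thioredoxin reductase with NADPH and selenocystamine and DMSO as substrate; 0% = vehicle only and 100% = full effect of reference inhibitor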
Starred values were filed as active, the others as inactive; nt = no result given. Shown are actives, neighbours in structure and some others; about 4.4% of the full set was active somewhere. Cut-off read from the data, not from the text of the source, unless noted: active = inhibition above about 4.5%; inactive = the rest.

SMILES | AHR act | HTR2A ag | MsrA act | MsrA inhibitor | AI-2 QS mod | TbMetRS inhib | MsrA conf
COc1ccc(NC(=O)COC(=O)C2CCCCC2)c([N+](=O)[O-])c1 | 4 | 0 | -3 | 12* | 19 | 0 | 8.1*
CCCCN(CC)CCCNC(=O)c1cn(-c2ccc(OC)cc2)c(=O)c2ccccc12 | 2 | -4 | -1 | 0 | 19 | -1 | nt
CCN(CC)C(=O)COc1cc(C)c(Cl)c(C)c1 | -1 | -4 | -1 | 37* | 1 | -1 | 1
COc1ccc(/C=C/C(=O)NC(=S)NNC(=O)c2cccnc2)cc1 | 7 | -8 | -2 | 6.0* | -2 | 0 | 5.2*
COc1ccc(-c2nn(-c3ccccc3)cc2/C=N/n2cnnc2)cc1OC | 36 | -4 | -2 | 2 | 26 | -1 | nt
O=C(NCC(c1ccco1)N1CCCC1)c1cccc(S(=O)(=O)N2CCc3ccccc32)c1 (centres undefined) | nt | 4 | -5 | 0 | nt | 0 | nt
COCCn1c(=S)[nH]c2sc3c(c2c1=O)CCCC3 | 11 | 3 | 3 | 5.5* | 21 | 0 | 3
COC(=O)C1CCN(C(=O)COC(=O)CNC(=O)c2ccc(Cl)cc2Cl)CC1 | -1 | 5 | -1 | 1 | nt | 0 | nt
O=C(CCNS(=O)(=O)c1ccc(Br)cc1)NCC(c1cccs1)N1CCOCC1 (centres undefined) | nt | 3 | -5 | 0 | nt | 0 | nt
Cc1ccc(C(=O)N/N=C\c2cc3c(cc2Br)OCO3)cn1 | 8 | -1 | -1 | 0 | 7 | -1 | nt
CC(C)CC1NC(=O)c2cccnc2-n2c1nc1ccccc1c2=O (centres undefined) | nt | -3 | -1 | 0 | nt | 1 | nt
CCOC(=O)/C(C#N)=C1/C=CN(c2ccccc2)C=N1 | 7 | 1 | -8 | 5.6* | 9 | 0 | 6.0*
CCOC(=O)C1(C)CCCN(C(=O)c2ccc(C#N)cc2)C1 (centres undefined) | nt | -1 | 2 | -1 | nt | 0 | nt
O=C(c1ccc2nc[nH]c2c1)N1CCN(c2ncc(C(F)(F)F)cc2Cl)CC1 | -2 | 5 | -10 | -1 | -4 | 0 | nt
CN(C)c1ccc(/C=N/NC(=O)c2ccc3c(c2)OCCO3)cc1 | 30 | -2 | -4 | 5.0* | 13 | 0 | 5.5*
COc1cc2c(cc1OC)-c1cc(Nc3ccccc3)nc(=O)n1CC2 | -1 | 3 | -3 | 5.1* | 6 | 0 | 3
COC(=O)c1c(C)[nH]c(O)c1C=Nc1ccc(Oc2ccccc2)cc1 | -3 | 0 | -8 | 0 | 5 | -1 | nt
COCCn1c(=NC(=O)c2ccc(S(=O)(=O)N3CCc4ccccc4C3)cc2)sc2cc(S(N)(=O)=O)ccc21 | 0 | 3 | -9 | 5.9* | 18 | 0 | 4
c1ccc2c(c1)nc(-c1ccncc1)n1nnnc21 | 0 | -4 | -7 | 13* | -1 | -1 | 12*
Cc1ccc(-c2cc(C(F)F)nc(N3CCOCC3)n2)cc1 | 38 | 5 | -3 | 11* | 2 | 0 | 9.7*
O=C(CN1C(=O)S/C(=C\c2cccs2)C1=O)Nc1ccc(O)c(C(=O)O)c1 | 1 | -1 | -4 | 5.3* | 20 | 0 | 5.8*
O=C(NCc1cccc(Cl)c1)c1cccc(S(=O)(=O)N2CCCCC2)c1 | 1 | -10 | -4 | 0 | nt | 5 | nt
CCOc1cc(/C=N/NC(=O)C(OC)c2ccccc2)ccc1O (centres undefined) | 0 | 8 | -9 | 4 | -7 | -1 | nt
O=C(Nc1ccc2nc([C@H]3C[C@H](O)[C@@H](CO)O3)[nH]c2c1)NC(c1ccccc1)c1ccccc1 | nt | -4 | 1 | 0 | nt | 0 | nt
Cc1ccc2c(c1)n([O-])c1c([n+]2=O)CCCC1 | 7 | 1 | -5 | 1 | 10 | 0 | nt
SMILES | AHR act | HTR2A ag | MsrA act | MsrA inhibitor | AI-2 QS mod | TbMetRS inhib | MsrA conf
C/C(=N\Nc1ccc(Cl)c(C(=O)O)c1)c1cc2ccccc2o1 | 5 | -5 | -5 | 5.4* | nt | 0 | 5.8*
CCc1cccc(-n2c(C)cc(O)cc2=O)c1 | nt | nt | nt | 0 | nt | nt | nt
O=C(/C=C/c1ccco1)Nc1cc(Cl)ccc1C(=O)O | 1 | 1 | -6 | 6.8* | -4 | -1 | 5.2*
CN(Cc1ccccc1)c1ncc(C=O)s1 | 0 | 1 | -6 | 7.5* | 19 | -1 | 5.8*
COc1ccc(C2CC(=O)C(c3ccc(C(C)=O)cc3)=CN2Cc2ccccc2)cc1 (centres undefined) | nt | nt | nt | 1 | nt | nt | nt
Cc1ccc2cc(/C=N/NC(=O)CN3CCOCC3)c(Cl)nc2c1 | -4 | 6 | -3 | 5.0* | 6 | -1 | 3
O=Cc1cn(-c2ccccc2)nc1-c1ccc(F)cc1 | -4 | 3 | -2 | 12* | -10 | 0 | 8.3*
COc1cc(C(=O)N/N=C/c2sccc2C)cc(OC)c1OC | nt | -8 | -2 | 5.1* | 13 | 0 | 4
NC(=S)N/N=C/c1ccc(Br)o1 | -2 | -5 | -5 | 4 | 21 | 0 | nt
O=C(Nc1ccc(C(=O)O)cc1)/C(=C\c1ccco1)NC(=O)c1ccc(Br)cc1 | nt | 4 | -5 | 5.1* | nt | 0 | 3
CC(=O)Nc1ccc(NC(=O)CCC(=O)OCC(=O)c2ccc(F)cc2)cc1 | 0 | 1 | -6 | -1 | 16 | 0 | nt
CCCCn1nnnc1C(c1cc2ccccc2o1)N1CCN(C(=O)OC(C)(C)C)CC1 (centres undefined) | nt | -3 | -10 | 0 | nt | -2 | nt
Cc1ccc(/C=C(\C#N)C(=O)NC(C)C)o1 | -3 | 2 | -17 | 6.1* | 12 | -1 | 5.0*
O=C(Cn1cc(C(F)(F)F)cc(Cl)c1=O)Nc1cccc(S(=O)(=O)N2CCCCC2)c1 | 0 | -9 | -1 | 0 | nt | 0 | nt
CCCC(=O)Nc1cc2c3c(c1)C(C)C(=O)N3CCC2 (centres undefined) | 3 | 0 | -4 | -1 | 18 | 0 | nt
C/C(N)=C(/C#N)C(=O)CSc1nn(-c2ccc(Cl)cc2)c(=S)s1 | 8 | -3 | -5 | 21* | 10 | 0 | 14*
COc1ccc(N(CC(=O)Nc2ccc(C)c(C)c2)S(=O)(=O)c2c(C)noc2C)cc1 | 17 | -8 | -2 | 1 | 5 | 0 | nt
CCCCCCCCN1C(=O)[C@@H](CC(=O)NCc2cccc(C(F)(F)F)c2)C[C@@]2(C(=O)OC)C1=C[C@H](C1CCCC1)O[C@@H]2C | nt | nt | nt | 0 | nt | nt | nt
COc1cc(/C=N/NC(=S)Nc2cccc(C(=O)O)c2)cc(OC)c1OC | 4 | 6 | -8 | 5.1* | 14 | 0 | 4
CCNC(=S)N/N=C/c1cn(Cc2ccc(F)cc2)c2ccccc12 | 39 | -7 | -4 | 2 | 9 | 0 | nt
O=C(O)c1cc(O)c2c(c1)C(=O)c1cccc(O)c1C2=O | 8 | 3 | 2 | 4.7* | 19 | 0 | 17*
